Results: PubChem BioAssay AID624314 (The Scripps Research Institute Molecular Screening Center, 2012)
The source made the active and inactive calls.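 The calls were made as follows: active = relative activity ratio above 1.25 at every tested dose; inactive = the rest.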

System: HEK293 3B-HSD promoter CAT reporter, ELISA absorbance
Assay: 3B-HSD promoter reporter expression modulators, late-stage follow-up, counter-screen for DAX1 (NR0B1) inhibitor project, cell-based, absorbance (AID 624314)
Conditions: at 100 µM (top of the series)
Outline: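 Test system: transfected HEK293 cells with DAX-1, SF-1, 3β-HSD2 promoter CAT; times: compound exposure 16 h at 37 °C; measured by: colorimetric enzyme immunoassay of CAT protein, absorbance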

Row | SMILES | relative activity ratio
1 | Cn1c(=O)n(C)c2cc(C(=O)Nc3ccc4c(c3)OCCO4)ccc21 | 0.26 (inactive)
2 | Cn1c(=O)n(C)c2cc(C(=O)Nc3ccc4c(c3)OCO4)ccc21 | 0.34 (inactive)
